# Test results reported in ChEMBL document CHEMBL1121364, “Nucleoside conjugates as potential antitumor agents. 3. Synthesis and antitumor activity of 1-(beta-D-arabinofuranosyl)cytosine conjugates of corticosteroids” (1980).
# How the values were obtained:
# L1210 [1] = assay: Antitumor activity in the mice with intraperitoneal implanted L1210 lymphoid leukemia at the dose 9.2 and 14.5 mg/kg/day x 5 was determined and number of animals survived on 30 th day were reported; 0/6; type: functional, Mus musculus
# Method in brief: (§1)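 C3D2F1/J female mice (C3H/HeJ female × DBA/2J male), groups of six to eight, average weight 25 g. Inoculated ip with 1 × 10^6 L1210 ascites cells taken from DBA/2Ha donor mice bearing 3-5 day old tumors. Compounds were dissolved in 0.154 N NaOH, neutralized with 0.154 N HCl (final 0.9% NaCl), and given ip daily for 5 days from 24 h post-implant. Median survival T/C; ILS = (T/C − 1) × 100; 30-day survivors counted.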
# L1210 [2] = assay: Antitumor activity in the mice with intraperitoneal implanted L1210 lymphoid leukemia at the dose 17.7 and 27.7 mg/kg/day x 5 was determined and number of animals survived on 30 th day were reported; 0/8; type: functional, Mus musculus
# Method in brief: (§2)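 Female C3D2F1/J mice (C3H/HeJ × DBA/2J), groups of six to eight, average weight 25 g. Each mouse got 1 × 10^6 L1210 ascites cells ip, taken from DBA/2Ha donor mice bearing 3-5 day tumors. Compound was dissolved in 0.154 N NaOH and neutralized with 0.154 N HCl (final 0.9% NaCl). Dosed ip daily ×5, starting 24 h after implant. Recorded body weight change on day 8, survival range, median survival and 30-day survivors. ILS = (T/C − 1) × 100.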
# L1210 [3] = assay: Antitumor activity in the mice with intraperitoneal implanted L1210 lymphoid leukemia at the dose 9.2 and 14.5 mg/kg/day x 5 was determined as Survival time in days; Range is 12-16 days; type: functional, Mus musculus; method in brief: as §1
# L1210 [4] = assay: Antitumor activity in the mice with intraperitoneal implanted L1210 lymphoid leukemia at the dose 17.7 and 27.7 mg/kg/day x 5 was determined as percentage increase in the life span as compared with control tumor bearers; type: functional, Mus musculus; method in brief: as §2
# L1210 [5] = assay: Antitumor activity in the mice with intraperitoneal implanted L1210 lymphoid leukemia at the dose of 9.2 and 14.5 mg/kg/day x 5 was determined as mean survival of treated group compared to untreated; 12/11; type: functional, Mus musculus
# L1210 [6] = assay: Antitumor activity in mice with intraperitoneal implanted L1210 lymphoid leukemia at the dose 9.2 and 14.5 mg/kg/day x 5 was determined as weight change (g/mouse) on 8th day; type: functional; method in brief: as §2
# L1210 [7] = assay: Antitumor activity in the mice with intraperitoneal implanted L1210 lymphoid leukemia at the dose 17.7 and 27.7 mg/kg/day x 5 was determined as Survival time in days; Range is 7-17 days; type: functional, Mus musculus; method in brief: as §2
# L1210 [8] = assay: Antitumor activity in the mice with intraperitoneal implanted L1210 lymphoid leukemia at the dose 9.2 and 14.5 mg/kg/day x 5 was determined as percentage increase in the life span as compared with control tumor bearers; type: functional, Mus musculus; method in brief: as §1
# L1210 [9] = assay: Antitumor activity in mice with intraperitoneal implanted L1210 lymphoid leukemia at the dose 17.7 and 27.7 mg/kg/day x 5 was determined as weight change (g/mouse) on 8th day; type: functional; method in brief: as §2
# L1210 [10] = assay: Antitumor activity in the mice with intraperitoneal implanted L1210 lymphoid leukemia at the dose of 17.7 and 27.7 mg/kg/day x 5 was determined as mean survival of treated group compared to untreated; 10.5/9.5; type: functional, Mus musculus; method in brief: as §1
# L1210 [11] = assay: Antitumor activity in the mice with intraperitoneal implanted L1210 lymphoid leukemia at the dose 25 mg/kg/day x 5 was determined and number of animals survived on 30 th day were reported; 1/8; type: functional, Mus musculus; method in brief: as §2
# L1210 [12] = assay: Antitumor activity in the mice with intraperitoneal implanted L1210 lymphoid leukemia at the dose 75 mg/kg/day x 5 was determined as percentage increase in the life span as compared with control tumor bearers; type: functional; settings: Mus musculus, L1210, ip; method in brief: as §1
# L1210 [13] = assay: Antitumor activity in the mice with intraperitoneal implanted L1210 lymphoid leukemia at the dose 75 mg/kg/day x 5 was determined and number of animals survived on 30 th day were reported; 1/8; type: functional, Mus musculus; method in brief: as §1
# L1210 [14] = assay: In Vitro evaluation for the antiproliferative activity by observing the growth inhibition of L1210 lymphoid leukemia cells in culture at 72 hour; type: functional, Mus musculus
# Method in brief: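 Growth of L1210 lymphoid leukemia cells in culture measured by Trypan blue exclusion of viable cells after 72 h of drug exposure. ED50 is the concentration giving 50% growth inhibition. In some runs the compound was first preincubated in medium at 37 °C for 24 or 48 h before the assay.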
# L1210 [15] = assay: Antitumor activity in the mice with intraperitoneal implanted L1210 lymphoid leukemia at the dose 75 mg/kg/day x 5 was determined as Survival time in days; Range is 15-37 days; type: functional, Mus musculus; method in brief: as §1
# L1210 [16] = assay: Antitumor activity in the mice with intraperitoneal implanted L1210 lymphoid leukemia at the dose of 50 mg/kg/day x 5 was determined as mean survival of treated group compared to untreated; 20.5/8; type: functional, Mus musculus
# L1210 [17] = assay: Antitumor activity in the mice with intraperitoneal implanted L1210 lymphoid leukemia at the dose 50 mg/kg/day x 5 was determined as Survival time in days; Range is 14-24 days; type: functional, Mus musculus; method in brief: as §2
# L1210 [18] = assay: Antitumor activity in the mice with intraperitoneal implanted L1210 lymphoid leukemia at the dose 50 mg/kg/day x 5 was determined as percentage increase in the life span as compared with control tumor bearers; type: functional; settings: Mus musculus, L1210, ip; method in brief: as §1
# L1210 [19] = assay: Antitumor activity in mice with intraperitoneal implanted L1210 lymphoid leukemia at the dose 25 mg/kg/day x 5 was determined as weight change (g/mouse) on 8th day; type: functional
# Method in brief: (§3)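 C3D2F1/J female mice (C3H/HeJ × DBA/2J), groups of six to eight, average 25 g, inoculated ip with 1 × 10^6 L1210 ascites cells taken from DBA/2Ha donor mice carrying 3-5 day tumors. Compound dissolved in 0.154 N NaOH, then neutralized with 0.154 N HCl to give 0.9% NaCl. Given ip daily for 5 consecutive days starting 24 h after implantation. Body weight change per mouse recorded on day 8.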
# L1210 [20] = assay: Antitumor activity in the mice with intraperitoneal implanted L1210 lymphoid leukemia at the dose of 25 mg/kg/day x 5 was determined as mean survival of treated group compared to untreated; 17.5/9.5; type: functional, Mus musculus; method in brief: as §1
# L1210 [21] = assay: Antitumor activity in the mice with intraperitoneal implanted L1210 lymphoid leukemia at the dose 50 mg/kg/day x 5 was determined and number of animals survived on 30 th day were reported; 0/8; type: functional, Mus musculus; method in brief: as §2
# L1210 [22] = assay: Antitumor activity in mice with intraperitoneal implanted L1210 lymphoid leukemia at the dose 50 mg/kg/day x 5 was determined as weight change (g/mouse) on 8th day; type: functional; method in brief: as §3
# L1210 [23] = assay: Antitumor activity in the mice with intraperitoneal implanted L1210 lymphoid leukemia at the dose of 75 mg/kg/day x 5 was determined as mean survival of treated group compared to untreated; 18/9.5; type: functional, Mus musculus
# L1210 [24] = assay: Antitumor activity in mice with intraperitoneal implanted L1210 lymphoid leukemia at the dose 75 mg/kg/day x 5 was determined as weight change (g/mouse) on 8th day; type: functional; method in brief: as §3
# L1210 [25] = assay: Antitumor activity in the mice with intraperitoneal implanted L1210 lymphoid leukemia at the dose 25 mg/kg/day x 5 was determined as percentage increase in the life span as compared with control tumor bearers; type: functional; settings: Mus musculus, L1210, ip; method in brief: as §2
# L1210 [26] = assay: Antitumor activity in the mice with intraperitoneal implanted L1210 lymphoid leukemia at the dose 25 mg/kg/day x 5 was determined as Survival time in days; Range is 13- >45 days; type: functional, Mus musculus; method in brief: as §2
smiles,measurement,setting,value
C[C@]12CCC(=O)C=C1CC[C@H]1[C@@H]3CC[C@](O)(C(=O)CO)[C@@]3(C)C[C@H](O)[C@@]12F.Nc1ccn([C@@H]2O[C@H](CO)[C@@H](O)[C@@H]2O)c(=O)n1,Survivors,L1210 [1],0
same,Survivors,L1210 [2],0
same,Survival time,L1210 [3],12 days
same,ILS,L1210 [4],11%
same,T/C,L1210 [5],12
same,Weight change,L1210 [6],-4.47 g mouse-1
same,Survival time,L1210 [7],7 days
same,ILS,L1210 [8],9%
same,Weight change,L1210 [9],-3.48 g mouse-1
same,T/C,L1210 [10],10.5
C[C@H]1C[C@@H]2[C@H]([C@@H](O)C[C@@]3(C)[C@H]2CC[C@]3(O)C(=O)COP(=O)(O)OC[C@H]2O[C@@H](n3ccc(N)nc3=O)[C@@H](O)[C@@H]2O)[C@@]2(C)C=CC(=O)C=C12,Survivors,L1210 [11],1
same,ILS at 75 mg/kg/day,L1210 [12],90%
same,Survivors,L1210 [13],1
same,ED 50,L1210 [14],450 nM
same,Survival time,L1210 [15],15 days
same,T/C,L1210 [16],20.5
same,Survival time,L1210 [17],14 days
same,ILS at 50 mg/kg/day,L1210 [18],156%
same,Weight change,L1210 [19],2 g mouse-1
same,T/C,L1210 [20],17.5
same,Survivors,L1210 [21],0
same,Weight change,L1210 [22],-1.08 g mouse-1
same,T/C,L1210 [23],18
same,Weight change,L1210 [24],-1.07 g mouse-1
same,ILS at 25 mg/kg/day,L1210 [25],84%
same,Survival time,L1210 [26],13 days
